ChEMBL document CHEMBL1138564, “Microwave-induced synthesis and anti-microbial activities of 7,10,11,12-tetrahydrobenzo[c]acridin-8(9H)-one derivatives” (2009)
In brackets after ≈: the same amount, converted by molar mass. Activity calls are given as the source filed them. The rule behind the calls is not given here.

How the values were obtained:
Klebsiella aerogenes [1] = test: Antimicrobial activity against Klebsiella aerogenes NCIM 2239 at 1000 ug/disk after 24 hrs by disk diffusion method; type: functional
Method in brief: (§1)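 Disc diffusion on Mueller–Hinton agar. 100 µl of bacterial suspension at 10⁸ CFU/ml is spread on the plate. Discs carry test compounds at two loadings, dissolved in DMSO; DMSO alone serves as negative control. Ofloxacin disc is the positive reference. Plates are incubated at 37 °C for 24 h, and the inhibition zone diameter is measured.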

Rhodotorula mucilaginosa [2] = test: Antimicrobial activity against Rhodotorula rubra NCIM 3174 at 500 ug/disk after 72 hrs by disk diffusion method; type: functional; settings: NCIM 3174, 72 h, read-out: DIZ
Method in brief: (§2)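 Fungal disc diffusion. 100 µl of suspension at 10⁶ CFU/ml was spread on Sabouraud's dextrose agar. Discs carrying test compound in DMSO were applied, with a DMSO-only disc as negative control. Plates were incubated at 27 °C for 72 h, and the zone of inhibition diameter was measured.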

Escherichia coli [3] = test: Antimicrobial activity against Escherichia coli NCIM 2065 at 500 ug/disk after 24 hrs by disk diffusion method; type: functional; settings: NCIM 2065, 24 h, read-out: DIZ; method in brief: as §1
Trichoderma viride [4] = test: Antimicrobial activity against Trichoderma viride NCIM 1195 after 72 hrs by serial dilution method; type: functional; settings: NCIM 1195, 72 h
Method in brief: (§3)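 MIC by broth dilution in Sabouraud's dextrose broth, run only on fungi found sensitive in the disc assay. Twofold serial dilutions were made in 1 ml broth per tube, covering 3.9 to 1000. Inoculated tubes were incubated at 27 °C for 72 h.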

Aspergillus flavus [5] = test: Antimicrobial activity against Aspergillus flavus NCIM 902 after 72 hrs by serial dilution method; type: functional; settings: NCIM 535, 72 h, in the assay text read “NCIM 535” for “NCIM 902”
Method in brief: (§4)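 MIC by broth dilution in Sabouraud's dextrose broth, only for fungi sensitive in disc diffusion. Two-fold serial dilutions of compounds are made in 1 ml broth per tube, range 3.9 to 1000. Inoculated tubes are incubated at 27 °C for 72 h.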

Trichoderma viride [6] = test: Antimicrobial activity against Trichoderma viride NCIM 1195 at 1000 ug/disk after 72 hrs by disk diffusion method; type: functional; settings: NCIM 1195, 72 h, read-out: DIZ; method in brief: as §2
Aspergillus parasiticus [7] = test: Antimicrobial activity against Aspergillus parasiticus NCIM 904 at 1000 ug/disk after 72 hrs by disk diffusion method; type: functional; settings: NCIM 904, 72 h, read-out: DIZ
Method in brief: (§5)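 Disc diffusion on Sabouraud's dextrose agar. 100 µl of fungal suspension at 10⁶ CFU/ml is spread on the plate. Discs carry test compounds at two loadings in DMSO; DMSO alone is the negative control. Clotrimazole disc is the positive reference. Plates are incubated at 27 °C for 72 h, and the zone of inhibition diameter is measured.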

Rhodotorula mucilaginosa [8] = test: Antimicrobial activity against Rhodotorula rubra NCIM 3174 after 72 hrs by serial dilution method; type: functional; settings: NCIM 3174, 72 h; method in brief: as §3
Aliivibrio fischeri [9] = test: Antimicrobial activity against Vibrio fischeri NCIM 2154 at 1000 ug/disk after 24 hrs by disk diffusion method; type: functional; settings: NCIM 2154, 24 h, read-out: DIZ
Method in brief: (§6)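 Disc diffusion. 100 µl of bacterial suspension at 10⁸ CFU/ml was spread on Mueller–Hinton agar. Discs loaded with test compound dissolved in DMSO were placed on the lawn, with a DMSO-only disc as negative control. Plates were incubated at 37 °C for 24 h, and the inhibition zone diameter was measured.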

Aspergillus parasiticus [10] = test: Antimicrobial activity against Aspergillus parasiticus NCIM 904 after 72 hrs by serial dilution method; type: functional; settings: NCIM 904, 72 h; method in brief: as §4
Salmonella typhimurium = test: Antimicrobial activity against Salmonella Typhimurium NCIM 2501 at 500 ug/disk after 24 hrs by disk diffusion method; type: functional, Salmonella enterica subsp. enterica serovar Typhimurium; settings: Salmonella enterica, NCIM 2501, 24 h; read-out: DIZ; method in brief: as §6
[11] = system: Rhodococcus corynebacterioides; test: Antimicrobial activity against Corynebacterium rubrum NCIM 2252 at 1000 ug/disk after 24 hrs by disk diffusion method; type: functional; settings: Rhodococcoides corynebacterioides; method in brief: as §1
Aliivibrio fischeri [12] = test: Antimicrobial activity against Vibrio fischeri NCIM 2154 at 500 ug/disk after 24 hrs by disk diffusion method; type: functional; method in brief: as §6
Staphylococcus = test: Antimicrobial activity against Staphylococcus albus NCIM 2178 at 500 ug/disk after 24 hrs by disk diffusion method; type: functional; method in brief: as §6
Proteus vulgaris [13] = test: Antimicrobial activity against Proteus vulgaris NCIM 2027 at 1000 ug/disk after 24 hrs by disk diffusion method; type: functional; method in brief: as §1
[14] = system: Rhodococcus corynebacterioides; test: Antimicrobial activity against Corynebacterium rubrum NCIM 2252 at 500 ug/disk after 24 hrs by disk diffusion method; type: functional; settings: Rhodococcoides corynebacterioides; method in brief: as §1
Bacillus cereus [15] = test: Antimicrobial activity against Bacillus cereus NCIM 2155 at 1000 ug/disk after 24 hrs by disk diffusion method; type: functional; settings: NCIM 2155, 24 h, read-out: DIZ; method in brief: as §1
Aspergillus fumigatus [16] = test: Antimicrobial activity against Aspergillus fumigatus NCIM 902 at 500 ug/disk after 72 hrs by disk diffusion method; type: functional; method in brief: as §5
Bacillus subtilis [17] = test: Antimicrobial activity against Bacillus subtilis NCIM 2063 after 24 hrs by serial dilution method; type: functional; settings: NCIM 2063, 24 h
Method in brief: (§7)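 Broth dilution MIC in nutrient broth, run only for organisms found sensitive in disc diffusion. Compounds are two-fold serially diluted in 1 ml sterile broth per tube, spanning 3.9 to 1000. Inoculated tubes are incubated at 37 °C for 24 h.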

Klebsiella aerogenes [18] = test: Antimicrobial activity against Klebsiella aerogenes NCIM 2239 at 500 ug/disk after 24 hrs by disk diffusion method; type: functional; method in brief: as §1
Penicillium chrysogenum = test: Antimicrobial activity against Penicillium chrysogenum NCIM 707 at 500 ug/disk after 72 hrs by disk diffusion method; type: functional; method in brief: as §5
Bacillus cereus [19] = test: Antimicrobial activity against Bacillus cereus NCIM 2155 at 500 ug/disk after 24 hrs by disk diffusion method; type: functional; settings: NCIM 2155, 24 h, read-out: DIZ; method in brief: as §1
Rhodotorula mucilaginosa [20] = test: Antimicrobial activity against Rhodotorula rubra NCIM 3174 at 1000 ug/disk after 72 hrs by disk diffusion method; type: functional; settings: NCIM 3174, 72 h, read-out: DIZ; method in brief: as §2
Trichoderma viride [21] = test: Antimicrobial activity against Trichoderma viride NCIM 1195 at 500 ug/disk after 72 hrs by disk diffusion method; type: functional; settings: NCIM 1195, 72 h, read-out: DIZ; method in brief: as §2
Lipomyces lipofer = test: Antimicrobial activity against Lipomyces lipofer NCIM 3252 at 500 ug/disk after 72 hrs by disk diffusion method; type: functional; method in brief: as §5
Aspergillus flavus [22] = test: Antimicrobial activity against Aspergillus flavus NCIM 902 at 1000 ug/disk after 72 hrs by disk diffusion method; type: functional; settings: NCIM 902, 72 h, read-out: DIZ; method in brief: as §5
Escherichia coli [23] = test: Antimicrobial activity against Escherichia coli NCIM 2065 after 24 hrs by serial dilution method; type: functional; settings: NCIM 2065, 24 h; method in brief: as §7
Proteus vulgaris [24] = test: Antimicrobial activity against Proteus vulgaris NCIM 2027 at 500 ug/disk after 24 hrs by disk diffusion method; type: functional; method in brief: as §1
Bacillus subtilis [25] = test: Antimicrobial activity against Bacillus subtilis NCIM 2063 at 1000 ug/disk after 24 hrs by disk diffusion method; type: functional; settings: NCIM 2063, 24 h, read-out: DIZ; method in brief: as §1
Pseudomonas aeruginosa [26] = test: Antimicrobial activity against Pseudomonas aeruginosa NCIM 2200 at 500 ug/disk after 24 hrs by disk diffusion method; type: functional; method in brief: as §6
Aspergillus fumigatus [27] = test: Antimicrobial activity against Aspergillus fumigatus NCIM 902 at 1000 ug/disk after 72 hrs by disk diffusion method; type: functional; settings: NCIM 902, 72 h, read-out: DIZ; method in brief: as §5
Pseudomonas aeruginosa [28] = test: Antimicrobial activity against Pseudomonas aeruginosa NCIM 2200 at 1000 ug/disk after 24 hrs by disk diffusion method; type: functional; method in brief: as §1

MIC (Trichoderma viride [4]): 31.2 µg/mL (≈ 88.3 µM)
MIC (Aspergillus flavus [5]): 62.5 µg/mL (≈ 177 µM)
MIC (Rhodotorula mucilaginosa [8]): 31.2 µg/mL (≈ 88.3 µM)
MIC (Aspergillus parasiticus [10]): 62.5 µg/mL (≈ 177 µM)
MIC (Bacillus subtilis [17]): 31.2 µg/mL (≈ 88.3 µM)
MIC (Escherichia coli [23]): 62.5 µg/mL (≈ 177 µM)
Compound: CC1(C)CC(=O)C2=C(C1)Nc1c(ccc3ccccc13)C2c1ccccc1 (configuration not stated)
diameter of the inhibition zone (DIZ) (Klebsiella aerogenes [1]): inactive
zone of inhibition at 500 µg/disc (Rhodotorula mucilaginosa [2]): 10 mm
zone of inhibition at 500 µg/disc (Escherichia coli [3]): 7 mm
zone of inhibition at 1000 µg/disc (Trichoderma viride [6]): 12 mm
zone of inhibition at 1000 µg/disc (Aspergillus parasiticus [7]): 10 mm
zone of inhibition at 1000 µg/disc (Aliivibrio fischeri [9]): 8 mm
zone of inhibition at 500 µg/disc (Salmonella typhimurium): 9 mm
diameter of the inhibition zone (DIZ) [11]: inactive
diameter of the inhibition zone (DIZ) (Aliivibrio fischeri [12]): inactive
diameter of the inhibition zone (DIZ) (Staphylococcus): inactive
diameter of the inhibition zone (DIZ) (Proteus vulgaris [13]): inactive
diameter of the inhibition zone (DIZ) [14]: inactive
zone of inhibition at 1000 µg/disc (Bacillus cereus [15]): 12 mm
diameter of the inhibition zone (DIZ) (Aspergillus fumigatus [16]): inactive
diameter of the inhibition zone (DIZ) (Klebsiella aerogenes [18]): inactive
diameter of the inhibition zone (DIZ) (Penicillium chrysogenum): inactive
zone of inhibition at 500 µg/disc (Bacillus cereus [19]): 9 mm
zone of inhibition at 1000 µg/disc (Rhodotorula mucilaginosa [20]): 12 mm
zone of inhibition at 500 µg/disc (Trichoderma viride [21]): 9 mm
diameter of the inhibition zone (DIZ) (Lipomyces lipofer): inactive
zone of inhibition at 1000 µg/disc (Aspergillus flavus [22]): 10 mm
diameter of the inhibition zone (DIZ) (Proteus vulgaris [24]): inactive
zone of inhibition at 1000 µg/disc (Bacillus subtilis [25]): 11 mm
diameter of the inhibition zone (DIZ) (Pseudomonas aeruginosa [26]): inactive
zone of inhibition at 1000 µg/disc (Aspergillus fumigatus [27]): 10 mm
diameter of the inhibition zone (DIZ) (Pseudomonas aeruginosa [28]): inactive
